Reference: ChEMBL document CHEMBL4390662, “Design, synthesis and biological evaluation of novel α-acyloxy carboxamides via Passerini reaction as caspase 3/7 activators” (Eur J Med Chem, 2019)
≈ marks a conversion by molar mass, not a printed value. Calls of active or inactive are those of the source. The rule behind the calls is not given here.

How the values were obtained:
[1] = test system: WI-38; test: Cytotoxicity against human WI38 cells assessed as cell growth inhibition incubated for 72 hrs by MTT assay; type: cell-based; settings: for IC50: Homo sapiens, WI-38, 72 h; for EC100: human, wi-38, 72 h
How it was run: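 Wi-38 fibroblasts grown in DMEM with 10% FBS and seeded at 5×10^3 per well. Attachment 24 h, then serial concentrations for 72 h at 37°C, 5% CO2. MTT stock (5 mg/mL) added for 3 h at 37°C, DMSO solubilization, absorbance at 570 nm. IC50 estimated.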

[2] = Selectivity index, ratio of IC50 for human WI38 cells to IC50 for human MCF7 cells; type: toxicity; settings: WI38 cells versus MCF7 cells, read-out: Ratio IC50
How it was run: (§1)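 SI calculated as IC50 on normal Wi-38 fibroblasts divided by IC50 on the cancer cell line. Both came from 72 h MTT assays.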

[3] = test system: Staphylococcus aureus; test: Antimicrobial activity against Staphylococcus aureus ATCC 25923 incubated for 24 hrs by agar well diffusion assay; type: functional
How it was run: (§2)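 Nutrient agar spread with 100 µL inoculum: bacteria at 1×10^8 CFU/mL, fungi at 1×10^6 CFU/mL. 10 mm wells loaded with 100 µL of compound in DMSO (final 1 mg/mL). Bacteria incubated 24 h at 37 °C, fungi 48 h at 28 °C. Inhibition zones measured in mm. Ciprofloxacin and fluconazole standards at 1 mg/mL, DMSO negative control.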

[4] = Selectivity index, ratio of IC50 for human WI38 cells to IC50 for mouse NFS60 cells; how it was run: as §1
[5] = test system: Escherichia coli; test: Antimicrobial activity against Escherichia coli ATCC 25922 incubated for 24 hrs by agar well diffusion assay; type: functional; how it was run: as §2
[6] = test system: Pseudomonas aeruginosa; test: Antimicrobial activity against Pseudomonas aeruginosa ATCC 27853 incubated for 24 hrs by agar well diffusion assay; type: functional; how it was run: as §2
[7] = test system: MCF7; test: Cytotoxicity against human MCF7 cells assessed as cell growth inhibition incubated for 72 hrs by MTT assay; type: functional, cell-based; settings: MCF7, 72 h
How it was run: (§3)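 Cells grown in RPMI-1640 with 10% FBS and seeded at 5×10^3 per well. After 24 h, serial concentrations given for 72 h at 37°C, 5% CO2. Then 5 mg/mL MTT stock added for 3 h, formazan dissolved in DMSO, A570 read. IC50 calculated from the curves.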

[8] = test system: NFS-60; test: Cytotoxicity against mouse NFS60 cells assessed as cell growth inhibition incubated for 72 hrs by MTT assay; type: functional, cell-based; settings: NFS-60, 72 h; how it was run: as §3
[9] = Selectivity index, ratio of IC50 for human WI38 cells to IC50 for human HepG2 cells; type: toxicity; settings: WI38 cells versus HepG2 cells, read-out: Ratio IC50; how it was run: as §1
[10] = test system: HepG2; test: Cytotoxicity against human HepG2 cells assessed as cell growth inhibition incubated for 72 hrs by MTT assay; type: functional, cell-based; settings: HepG2, 72 h; how it was run: as §3
[11] = test system: Enterococcus faecalis; test: Antimicrobial activity against Enterococcus faecalis ATCC 29212 incubated for 24 hrs by agar well diffusion assay; type: functional; how it was run: as §2
[12] = test system: Candida albicans; test: Antimicrobial activity against Candida albicans ATCC 90028 incubated for 48 hrs by agar well diffusion assay; type: functional; how it was run: as §2
[13] = test system: Escherichia coli; test: Antimicrobial activity against Escherichia coli ATCC 25922 incubated for 24 hrs by microdilution assay; type: functional
How it was run: (§4)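 Two-fold serial dilutions of test solutions made in Mueller Hinton broth and inoculated. Incubated at 37°C for 24 h. MIC taken as the lowest concentration with no growth. Ciprofloxacin is the antibacterial reference, fluconazole the antifungal one, and DMSO the blank.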

[14] = test system: Staphylococcus aureus; test: Antimicrobial activity against Staphylococcus aureus ATCC 25923 incubated for 24 hrs by microdilution assay; type: functional; how it was run: as §4
[15] = test system: Candida albicans; test: Antimicrobial activity against Candida albicans ATCC 90028 incubated for 24 hrs by microdilution assay; type: functional; how it was run: as §4

SMILES | IC50 [1] [nM] | EC100 [1] [µM] | selectivity ratio [2] | diameter of the inhibition zone (DIZ) [3] | Ratio IC50 [4] | diameter of the inhibition zone (DIZ) [5] | diameter of the inhibition zone (DIZ) [6] | IC50 [7] [nM] | IC50 [8] [nM] | selectivity ratio [9] | IC50 [10] [nM] | diameter of the inhibition zone (DIZ) [11] | diameter of the inhibition zone (DIZ) [12] | MIC ([13]; ATCC 25922, 24 h) [µM] | MIC [14] | MIC [15] | MIC [13] | MIC ([14]; ATCC 25923, 24 h) [µM] | MIC ([15]; ATCC 90028, 24 h) [µM]
O=C(OC1(C(=O)Nc2ccc([N+](=O)[O-])cc2)CCCCC1)c1ccc(C(F)(F)F)cc1 | 185 | 0.0398 | 6.83 | inactive | 7.115 | inactive | inactive | 27.1 | 26 | 6.36 | 29.1 | inactive | inactive |  |  |  |  |  | 
O=C(OC1(C(=O)Nc2ccc([N+](=O)[O-])cc2)CCCCC1)c1ccccc1 | 246 | 0.148 | 0.272 |  | 0.322 |  |  | 903 | 766 | 0.335 | 734 |  |  |  |  |  |  |  | 
O=C(OC1(C(=O)Nc2ccc([N+](=O)[O-])cc2)CCCCC1)c1ccccc1[N+](=O)[O-] | 34.6 | 0.0067 | 2.35 | inactive | 1.84 | 12 mm | 14 mm | 14.7 | 18.8 | 0.786 | 44 | inactive | inactive | 2480 (≈ 1020 µg/mL) | inactive | inactive |  |  | 
O=C(OC1(C(=O)Nc2ccc([N+](=O)[O-])cc2)CCCCC1)c1ccc(Br)cc1 | 523 | 0.0095 | 2.21 |  | 2.216 |  |  | 237 | 236 | 1.84 | 284 |  |  |  |  |  |  |  | 
CCOC1(Nc2ccc([N+](=O)[O-])cc2)C(=O)c2ccccc2C1=O | 47 | 0.0285 | 1.35 | 12 mm | 1.69 | inactive | 16 mm | 34.9 | 27.8 | 1.21 | 38.9 | 13 mm | inactive |  |  | inactive | inactive | 1570 (≈ 512 µg/mL) | 
O=C(Nc1ccc([N+](=O)[O-])cc1)C1(O)CCCCC1 | 1220 | 0.53 | 1.84 | inactive | 1.705 | 12 mm | inactive | 664 | 716 | 1.88 | 648 | inactive | 15 mm |  | inactive |  | inactive |  | 1040 (≈ 275 µg/mL)
COC1(Nc2ccc([N+](=O)[O-])cc2)C(=O)c2ccccc2C1=O | 53.7 | 0.043 | 2.11 | inactive | 1.637 | 14 mm | 14 mm | 25.4 | 32.8 | 1.49 | 36 | inactive | inactive | 3280 (≈ 1020 µg/mL) | inactive | inactive |  |  | 
O=C(O)c1cn(C2CC2)c2cc(N3CCNCC3)c(F)cc2c1=O [CIPROFLOXACIN] |  |  |  | 26 mm |  | 43 mm | 40 mm |  |  |  |  | 24 mm |  | 3 (≈ 0.994 µg/mL) |  |  |  | 6 (≈ 1.99 µg/mL) | 
O=C(OC1(C(=O)Nc2ccc([N+](=O)[O-])cc2)CCCCC1)c1ccccc1I | 396 | 0.0247 | 0.639 |  |  |  |  | 619 |  |  |  |  |  |  |  |  |  |  | 
CC(=O)OC1(C(=O)Nc2ccc([N+](=O)[O-])cc2)CCCCC1 | 386 | 0.122 | 0.957 |  | 0.746 |  |  | 403 | 517 | 0.743 | 519 |  |  |  |  |  |  |  | 
O=C(/C=C/c1ccccc1)OC1(C(=O)Nc2ccc([N+](=O)[O-])cc2)CCCCC1 | 41 | 0.0197 | 0.711 | inactive | 0.811 | inactive | inactive | 57.6 | 50.5 | 0.774 | 52.9 | inactive | inactive |  |  |  |  |  | 
CCC(=O)OC1(C(=O)Nc2ccc([N+](=O)[O-])cc2)CCCCC1 | 44.6 | 0.0169 | 3.16 | inactive | 6.968 | inactive | 12 mm | 14.1 | 6.4 | 2.07 | 21.5 | inactive | inactive |  |  |  |  |  | 
Cc1ccccc1C(=O)OC1(C(=O)Nc2ccc([N+](=O)[O-])cc2)CCCCC1 | 352 | 0.018 | 0.682 |  |  |  |  | 516 |  |  |  |  |  |  |  |  |  |  | 
O=COC1(C(=O)Nc2ccc([N+](=O)[O-])cc2)CCCCC1 | 46.3 | 0.0271 | 1.31 | inactive | 1.369 | 15 mm | 18 mm | 35.4 | 33.8 | 1.36 | 34.1 | 12 mm | inactive | 3500 (≈ 1020 µg/mL) | inactive | inactive |  |  | 
OC(Cn1cncn1)(Cn1cncn1)c1ccc(F)cc1F [FLUCONAZOLE] |  |  |  |  |  |  |  |  |  |  |  |  | 29 mm |  |  |  |  |  | 1 (≈ 0.306 µg/mL)
CC1(C)CC(=O)C=C(Nc2ccc([N+](=O)[O-])cc2)C1 | 319 | 0.157 | 0.534 |  | 0.494 |  |  | 597 | 645 | 0.478 | 667 |  |  |  |  |  |  |  | 
COc1ccc(C(=O)OC2(C(=O)Nc3ccc([N+](=O)[O-])cc3)CCCCC2)cc1 | 40 | 0.0178 | 0.97 | inactive | 1.031 | 12 mm | 12 mm | 41.2 | 38.8 | 0.7 | 57.1 | inactive | inactive | 2570 (≈ 1020 µg/mL) | inactive | inactive |  |  | 
O=C(OC1(C(=O)Nc2ccc([N+](=O)[O-])cc2)C(=O)c2ccccc2C1=O)c1ccc(C(F)(F)F)cc1 | 1960 | 0.635 | 5 |  | 4.057 |  |  | 393 | 484 | 4.59 | 428 |  |  |  |  |  |  |  | 
O=C(CCC(=O)OC1(C(=O)Nc2ccc([N+](=O)[O-])cc2)CCCCC1)OC1(C(=O)Nc2ccc([N+](=O)[O-])cc2)CCCCC1 | 203 | 0.02 |  |  |  |  |  |  |  |  |  |  |  |  |  |  |  |  | 
CCOC(=O)c1ccccc1C(=O)OC1(C(=O)Nc2ccc([N+](=O)[O-])cc2)CCCCC1 | 386 | 0.122 | 0.869 |  | 0.79 |  |  | 444 | 488 | 0.746 | 517 |  |  |  |  |  |  |  | 
